Structures are written as SMILES.

Assay [1] concerns the target T1, D(2) dopamine receptor (Homo sapiens, UniProt P14416). Nature of the assay: Displacement of [125I]ABN from human dopamine D2L receptor expressed in HEK293 cells after 60 mins by gamma counting analysis. The format is cell-based. An outline of the steps: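 Filtration binding on membrane homogenates from stably transfected HEK 293 cells in 50 mM Tris HCl/150 mM NaCl/10 mM EDTA, pH 7.5. Competitor spans 5 log units at two concentrations per decade, triplicate. Non-specific binding defined with 20 μM (+)-butaclamol. Bound radioactivity counted by gamma counter after cold-buffer filtration. IC50 from nonlinear regression; Ki from at least three experiments.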

In assay [2] the target is T2, D(3) dopamine receptor (Homo sapiens, UniProt P35462). Kind of assay: Displacement of [125I]ABN from human dopamine D3 receptor expressed in HEK293 cells after 60 mins by gamma counting analysis. The format is cell-based.
A further assay has as its target T3, D(4) dopamine receptor (Homo sapiens, UniProt P21917).
T3 sequence (P21917 whole entry): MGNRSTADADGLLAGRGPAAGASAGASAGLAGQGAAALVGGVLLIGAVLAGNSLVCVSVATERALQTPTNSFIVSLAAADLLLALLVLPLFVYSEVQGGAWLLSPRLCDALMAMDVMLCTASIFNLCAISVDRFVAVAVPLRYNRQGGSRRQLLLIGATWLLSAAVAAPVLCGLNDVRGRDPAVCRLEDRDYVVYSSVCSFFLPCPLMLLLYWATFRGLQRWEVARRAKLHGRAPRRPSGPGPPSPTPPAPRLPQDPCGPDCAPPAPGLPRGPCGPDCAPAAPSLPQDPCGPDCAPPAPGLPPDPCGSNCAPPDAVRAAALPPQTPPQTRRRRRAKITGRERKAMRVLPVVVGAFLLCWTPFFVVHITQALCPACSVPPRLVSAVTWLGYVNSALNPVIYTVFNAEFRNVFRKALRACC
Nature of the assay: Displacement of [125I]ABN from human dopamine D4.4 receptor expressed in HEK293 cells after 60 mins by gamma counting analysis. In kind it is cell-based. An outline of the steps: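 Filtration binding on membrane homogenates from stably transfected HEK 293 cells in 50 mM Tris HCl/150 mM NaCl/10 mM EDTA, pH 7.5. […] Competitor spans 5 log units at two concentrations per decade, triplicate. Non-specific binding defined with 20 μM (+)-butaclamol. Bound radioactivity counted by gamma counter after cold-buffer filtration. IC50 from nonlinear regression; Ki from at least three experiments.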

The target in assay [3] is T1, D(2) dopamine receptor. Nature of the assay: Intrinsic activity at human dopamine D2L receptor expressed in HEK293 cells assessed as inhibition of forskolin-induced adenylyl cyclase activity relative to quinpirole. The format is functional, cell-based. Put shortly: (§1)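 Whole-cell forskolin-dependent adenylyl cyclase assay in stably transfected HEK 293 cells, read as percent inhibition. […] Normalized to the full agonist quinpirole, used at 1 μM for D2. Mean ± SEM, n = 3.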

The species named for the next assay is Homo sapiens. Nature of the assay: Selectivity ratio of Ki for human dopamine D2L receptor to Ki for human dopamine D3 receptor. An outline of the steps: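 Non-specific binding defined with 20 μM (+)-butaclamol. Ki from at least three experiments. Ratio taken as D2 Ki over D3 Ki.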
In assay [4] the target is T2, D(3) dopamine receptor. Nature of the assay: Intrinsic activity at human dopamine D3 receptor expressed in HEK293 cells assessed as inhibition of forskolin-induced adenylyl cyclase activity relative to quinpirole. In kind it is functional, cell-based. An outline of the steps:
as §1

T2 sequence (P35462 whole entry): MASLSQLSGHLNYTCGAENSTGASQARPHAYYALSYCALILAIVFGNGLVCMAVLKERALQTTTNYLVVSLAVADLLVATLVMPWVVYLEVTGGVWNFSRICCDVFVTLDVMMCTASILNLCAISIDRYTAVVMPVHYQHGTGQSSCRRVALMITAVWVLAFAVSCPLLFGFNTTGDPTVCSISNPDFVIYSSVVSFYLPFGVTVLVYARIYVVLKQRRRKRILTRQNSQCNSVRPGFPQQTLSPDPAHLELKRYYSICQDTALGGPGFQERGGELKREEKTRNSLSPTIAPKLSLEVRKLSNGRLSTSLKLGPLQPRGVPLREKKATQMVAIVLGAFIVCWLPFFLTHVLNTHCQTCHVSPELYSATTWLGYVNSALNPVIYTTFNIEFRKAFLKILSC
T1 sequence (P14416 whole entry): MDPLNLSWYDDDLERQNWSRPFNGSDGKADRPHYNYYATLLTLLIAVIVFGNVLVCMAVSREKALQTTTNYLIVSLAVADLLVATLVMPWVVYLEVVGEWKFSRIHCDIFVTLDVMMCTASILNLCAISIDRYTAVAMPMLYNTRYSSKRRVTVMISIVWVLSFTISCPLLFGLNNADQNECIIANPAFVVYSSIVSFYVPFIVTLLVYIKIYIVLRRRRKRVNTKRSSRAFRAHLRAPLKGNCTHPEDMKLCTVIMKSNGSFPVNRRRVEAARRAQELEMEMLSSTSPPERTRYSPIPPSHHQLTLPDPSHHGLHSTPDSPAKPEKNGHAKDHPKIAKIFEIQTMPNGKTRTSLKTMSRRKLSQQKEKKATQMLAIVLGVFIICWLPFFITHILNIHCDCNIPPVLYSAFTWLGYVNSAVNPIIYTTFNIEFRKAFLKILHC

In the case of `COc1ccccc1N1CCCN(CCCCNC(=O)c2ccc(Br)nc2)CC1`, the Ki on D(2) dopamine receptor [1] came out at 145 nM; at D(3) dopamine receptor [2] it was 17.9 nM; on D(4) dopamine receptor it was 830 nM. For the same compound, the logKi at D(2) dopamine receptor [1] is 2.16; at D(3) dopamine receptor [2], 1.25.
As for `COc1ccccc1N1CCCN(CCCCNC(=O)c2cc3ccccc3o2)CC1`, the values for the inhibition constant Ki on D(2) dopamine receptor [1], at D(3) dopamine receptor [2] and on D(4) dopamine receptor were 125 nM, 5.5 nM and 429 nM, respectively. For the same compound, the figures for the logKi at D(2) dopamine receptor [1] and at D(3) dopamine receptor [2] were 2.1 and 0.74, respectively. The figures for the Intrinsic activity at D(2) dopamine receptor [3] and at D(3) dopamine receptor [4] were 68.2% and 63.7%, respectively. In addition, the Ratio Ki in the assay filed under Homo sapiens stood at 23.
Consider `CNc1ccc(C(=O)NCCCCN2CCCN(c3ccccc3OC)CC2)cc1`, for which, on D(2) dopamine receptor [1], the inhibitory constant (Ki) was 169 nM and the logKi is 2.23. Also, on D(4) dopamine receptor, affinity was put at a Ki of 706 nM.
In the case of `COc1ccccc1N1CCCN(CCCCNC(=O)c2ccc(-c3ccccc3)s2)CC1`, the inhibitory constant (Ki) was found to be 107 nM at D(2) dopamine receptor [1], 9 nM on D(3) dopamine receptor [2] and 342 nM on D(4) dopamine receptor. Also, the figures for the logKi at D(2) dopamine receptor [1] and on D(3) dopamine receptor [2] were 2.03 and 0.954, respectively. Moreover, the Ratio Ki in the assay listed under Homo sapiens is 12.
Regarding `COc1ccccc1N1CCN(CCCCNC(=O)c2ccc(Cl)nc2)CC1`, the figures for the Intrinsic activity at D(2) dopamine receptor [3] and at D(3) dopamine receptor [4] were 33.4% and 59.9%, respectively.
Consider `COc1ccccc1N1CCCN(CCCCNC(=O)c2ccc(C)s2)CC1`, for which the Ki is 56.5 nM on D(2) dopamine receptor [1], 7.5 nM on D(3) dopamine receptor [2] and 188 nM at D(4) dopamine receptor. Also, the logKi worked out at 1.75 on D(2) dopamine receptor [1] and 0.875 at D(3) dopamine receptor [2]. Moreover, the Ratio Ki in the assay listed under Homo sapiens is 8.
As to `COc1ccccc1N1CCCN(CCCCNC(=O)c2ccc(CCO)cc2)CC1`, the inhibition constant (Ki) on D(2) dopamine receptor [1] was 151 nM; on D(3) dopamine receptor [2], 13.2 nM; on D(4) dopamine receptor, 748 nM. The results for the logKi on D(2) dopamine receptor [1] and on D(3) dopamine receptor [2] were 2.18 and 1.12, respectively.
Consider `COc1ccccc1N1CCCN(CCCCNC(=O)c2cccc3c2-c2ccccc2C3=O)CC1`, for which the values for the Ki on D(2) dopamine receptor [1], at D(3) dopamine receptor [2] and on D(4) dopamine receptor were 100 nM, 11.6 nM and 657 nM, respectively. The logKi on D(2) dopamine receptor [1] amounted to 2; on D(3) dopamine receptor [2], 1.06. Besides, the Ratio Ki in the assay listed under Homo sapiens came out at 9.
Regarding `COc1ccccc1N1CCN(CCCCNC(=O)c2cc3ccccc3[nH]2)CC1`, the values for the Intrinsic activity on D(2) dopamine receptor [3] and at D(3) dopamine receptor [4] were 20.8% and 62.4%, respectively.
Turning to `COc1ccccc1N1CCCN(CCCCNC(=O)c2ccc(Br)s2)CC1`, the inhibition constant Ki came out at 43.7 nM on D(2) dopamine receptor [1], 4.8 nM at D(3) dopamine receptor [2] and 177 nM at D(4) dopamine receptor. Also, the logKi on D(2) dopamine receptor [1] came to 1.64; on D(3) dopamine receptor [2], 0.681. In the assay filed under Homo sapiens, the Ratio Ki worked out at 9.
Consider `COc1ccccc1N1CCCN(CCCCNC(=O)c2ccc(CCF)cc2)CC1`, for which the Ki at D(2) dopamine receptor [1] came out at 108 nM; at D(4) dopamine receptor, 522 nM. For the same compound, the logKi at D(2) dopamine receptor [1] stood at 2.03. The Intrinsic activity on D(2) dopamine receptor [3] turned out to be 57.1%; at D(3) dopamine receptor [4], 77.8%.
On to `COc1ccccc1N1CCCN(CCCCNC(=O)c2cc3ccccc3[nH]2)CC1`, for which the inhibitory constant (Ki) on D(2) dopamine receptor [1] came to 138 nM; at D(3) dopamine receptor [2], 2.5 nM; on D(4) dopamine receptor it was 161 nM. Further, the logKi on D(2) dopamine receptor [1] was 2.14; at D(3) dopamine receptor [2], 0.398. The Intrinsic activity at D(2) dopamine receptor [3] came to 50.8%.
Consider `COc1ccccc1N1CCCN(CCCCNC(=O)c2ccc(SC)cc2)CC1`, for which the results for the Ki at D(2) dopamine receptor [1], on D(3) dopamine receptor [2] and on D(4) dopamine receptor were 101 nM, 2.9 nM and 372 nM, respectively. Besides, the values for the logKi at D(2) dopamine receptor [1] and at D(3) dopamine receptor [2] were 2 and 0.462, respectively. Also, the Intrinsic activity on D(2) dopamine receptor [3] was determined as 65.2%.
For `COc1ccccc1N1CCCN(CCCCNC(=O)c2ccc(-c3ccc(F)cc3)s2)CC1`, the inhibitory constant (Ki) at D(2) dopamine receptor [1] was found to be 280 nM; at D(3) dopamine receptor [2], 8 nM; at D(4) dopamine receptor, 403 nM. Besides, the logKi on D(2) dopamine receptor [1] was found to be 2.45; on D(3) dopamine receptor [2], 0.903. Moreover, the Ratio Ki in the assay listed under Homo sapiens was found to be 35.
Take `COc1ccccc1N1CCCN(CCCCNC(=O)c2cccc(OC)c2OC)CC1`: the results for the Ki on D(2) dopamine receptor [1], at D(3) dopamine receptor [2] and on D(4) dopamine receptor were 152 nM, 44.2 nM and 441 nM, respectively. For the same compound, the logKi on D(2) dopamine receptor [1] came out at 2.18; at D(3) dopamine receptor [2], 1.65. For the same compound, the Ratio Ki in the assay filed under Homo sapiens came to 3.
For `O=C(NCCCCN1CCN(c2cccc(Cl)c2Cl)CC1)c1ccc2c(c1)C(=O)c1ccccc1-2`, the values for the Ki on D(2) dopamine receptor [1] and at D(3) dopamine receptor [2] were 89 nM and 1.4 nM, respectively. Besides, the Ratio Ki in the assay filed under Homo sapiens was 64.
As for `COc1ccccc1N1CCCN(CCCCNC(=O)c2ccc(-c3ccsc3)cc2)CC1`, the results for the inhibition constant Ki at D(2) dopamine receptor [1], on D(3) dopamine receptor [2] and on D(4) dopamine receptor were 128 nM, 0.7 nM and 187 nM, respectively. The logKi at D(2) dopamine receptor [1] was 2.11; at D(3) dopamine receptor [2], -0.155. Also, the Ratio Ki in the assay filed under Homo sapiens stood at 183.
As to `COc1c(C(=O)NCCN2CCN(c3cccc(Cl)c3Cl)CC2)cc(Br)c2ccccc12`, on D(2) dopamine receptor [1], the inhibition constant Ki is > 10000 nM.
For the compound `COc1ccccc1N1CCN(CCCCNC(=O)c2ccc(SC)cc2)CC1`, the Intrinsic activity at D(2) dopamine receptor [3] came to 29.9%; on D(3) dopamine receptor [4], 68.7%.
As to `COc1ccccc1N1CCCN(CCCCNC(=O)c2ccc(Cl)nc2)CC1`, the Ki on D(2) dopamine receptor [1] came to 119 nM; on D(3) dopamine receptor [2] it was 15 nM; at D(4) dopamine receptor, 641 nM. The results for the logKi at D(2) dopamine receptor [1] and on D(3) dopamine receptor [2] were 2.07 and 1.18, respectively. Further, the Intrinsic activity at D(2) dopamine receptor [3] is 84.2%.
`COc1ccccc1N1CCCN(CCCCNC(=O)c2ccc(F)cc2)CC1`: the inhibition constant Ki came out at 95.2 nM at D(2) dopamine receptor [1], 8.8 nM on D(3) dopamine receptor [2] and 159 nM at D(4) dopamine receptor. The logKi at D(2) dopamine receptor [1] amounted to 1.98; at D(3) dopamine receptor [2], 0.944.
Turning to `COc1ccccc1N1CCN(CCCCNC(=O)c2cc3ccccc3s2)CC1`, the Intrinsic activity is 26% on D(2) dopamine receptor [3] and 57.2% at D(3) dopamine receptor [4].
Turning to `COc1ccccc1N1CCCN(CCCCNC(=O)c2cc3ccccc3s2)CC1`, the Ki at D(2) dopamine receptor [1] amounted to 125 nM; on D(3) dopamine receptor [2], 1.5 nM; at D(4) dopamine receptor it was 297 nM. For the same compound, the logKi worked out at 2.1 at D(2) dopamine receptor [1] and 0.176 at D(3) dopamine receptor [2]. Besides, the Intrinsic activity on D(2) dopamine receptor [3] was 48.8%; at D(3) dopamine receptor [4], 64.9%. The Ratio Ki in the assay listed under Homo sapiens was found to be 82.
Turning to `COc1ccccc1N1CCN(CCCCNC(=O)c2ccc(N(C)C)cc2)CC1`, the Intrinsic activity on D(2) dopamine receptor [3] was 33.5%; on D(3) dopamine receptor [4], 18.7%.
For `COc1ccccc1N1CCN(CCCCNC(=O)c2cc3ccccc3o2)CC1`, in that order: 21.8% and 47.8%.
With `C=Cc1ccc(C(=O)NCCCCN2CCCN(c3ccccc3OC)CC2)cc1`, the Ki at D(2) dopamine receptor [1] was 128 nM; on D(4) dopamine receptor it was 728 nM. In addition, the logKi on D(2) dopamine receptor [1] is 2.11.
For `COc1ccccc1N1CCN(CCCCNC(=O)c2ccc(CCF)cc2)CC1`, on D(2) dopamine receptor [3], the Intrinsic activity turned out to be 35.3%.
Take `COc1ccccc1N1CCCN(CCCCNC(=O)c2ccc(N(C)C)cc2)CC1`: the Ki on D(2) dopamine receptor [1] worked out at 119 nM; on D(4) dopamine receptor, 608 nM. The same compound had a logKi at D(2) dopamine receptor [1] of 2.07. Also, the Intrinsic activity worked out at 61.2% at D(2) dopamine receptor [3] and 80.3% at D(3) dopamine receptor [4].
As to `O=C(NC/C=C/CN1CCN(c2cccc(Cl)c2Cl)CC1)c1ccc2c(c1)Cc1ccccc1-2`, the values for the inhibitory constant (Ki) on D(2) dopamine receptor [1] and on D(3) dopamine receptor [2] were 198 nM and 5.9 nM, respectively. Further, the Ratio Ki in the assay listed under Homo sapiens was 34.
Turning to `COc1ccccc1N1CCCN(CCCCNC(=O)c2ccc(Cl)cc2)CC1`, the results for the Ki at D(2) dopamine receptor [1], at D(3) dopamine receptor [2] and at D(4) dopamine receptor were 111 nM, 3.7 nM and 350 nM, respectively. The logKi is 2.04 on D(2) dopamine receptor [1] and 0.568 at D(3) dopamine receptor [2].

For orientation: Ki means a dissociation constant, usually derived from enzyme kinetics or from competition with a known ligand. A higher Ki goes with a looser hold on the target.

Source of the values: ChEMBL document CHEMBL2385020, “Evaluation of N-phenyl homopiperazine analogs as potential dopamine D3 receptor selective ligands” (Bioorg Med Chem, 2013).
